From ChEMBL document CHEMBL2169772, “Discovery of (2S)-1-[4-(2-{6-amino-8-[(6-bromo-1,3-benzodioxol-5-yl)sulfanyl]-9H-purin-9-yl}ethyl)piperidin-1-yl]-2-hydroxypropan-1-one (MPC-3100), a purine-based Hsp90 inhibitor” (J Med Chem, 2012)
Active and inactive are the calls of the source. The rule behind the calls is not given here.

Experiments:
[1] = Half life in Swiss nude mouse at 2.5 mg/kg, iv by LC-ESI-MS/MS method; assay type: ADME, organism-based; design: dose 2.5 mg/kg, route intravenous; conditions: in vivo
Summary of the method: (§1)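 Intravenous dose in mice, vehicle DMA/PEG300/EtOH/H2O 3/40/12/45. Sampling at 5, 15, 30, 60, 120, 240, 480 and 720 min, three or five animals per time point. Cardiac-puncture EDTA plasma. Acetonitrile protein precipitation with internal standard, then LC-ESI-MS/MS (10–10 000 ng/mL curve). Parameters by noncompartmental fit.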

[2] = test system: Mus musculus; assay: Inhibition of HSP90 in human NCI-N87 cells xenografted nude mouse liver assessed as induction of HSP70 mRNA expression at 50 to 200 mg/kg, po qd for 22 days; assay type: functional, organism-based
[3] = test system: NCI-N87; assay: Antitumor activity against human NCI-N87 cells xenografted in nude mouse assessed as tumor regression at 200 mg/kg, po qd for 22 days measured twice a week; conditions: 528 h
[4] = Tmax in Swiss nude mouse at 10 mg/kg, po by LC-ESI-MS/MS method; assay type: ADME, organism-based; design: dose 10 mg/kg, route oral; conditions: in vivo
Summary of the method: (§2)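 Mice dosed by oral gavage, vehicle DMA/PEG300/EtOH/H2O (3/40/12/45, v/v/v/v). Blood drawn by cardiac puncture into EDTA plasma. Three or five animals per time point. Plasma precipitated with acetonitrile plus internal standard. Quantified by LC-ESI-MS/MS against a 10–10 000 ng/mL standard curve with QC samples. Noncompartmental analysis.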

[5] = biological target: T1, Heat shock protein HSP90 (Homo sapiens, UniProt P07900+P08238); assay: Inhibition of human HSP90 in DU145 cells assessed as induction of HSP70 incubated for 24 hrs by Western blot method; assay type: cell-based; conditions: DU-145
Summary of the method: (§3)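 Cells exposed to a range of concentrations for 24 h. Lysates analyzed by Western blot with Her2-, Hsp70- and Akt-specific antibodies.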

[6] = biological target: T1, Heat shock protein HSP90; assay: Inhibition of human HSP90 in HCT116 cells assessed as degradation of Akt incubated for 24 hrs by Western blot method; assay type: cell-based; summary of the method: as §3
[7] = test system: Mus musculus; assay: Toxicity in nude mouse xenografted with human NCI-N87 cells assessed as effect on body weight at 75 mg/kg, po qd for 22 days measured twice a week; assay type: organism-based; design: dose 75 mg/kg, route oral; conditions: in vivo, 528 h
Summary of the method: (§4)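 Female nude mice (Crl:NU-Fox1nu) implanted subcutaneously in the right flank with 5 million NCI-N87 cells. At median tumor volume of roughly >100 mm3, randomized to 5 cohorts of 10. Dosed orally once daily for 22 days with vehicle (40% w/w Captisol) or 50, 75, 125 or 200 mg/kg. Tumor size and body weight measured at least twice weekly.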

[8] = test system: OVCAR-8; assay: Cytotoxicity against human OVCAR8 cells assessed as inhibition of tumor growth incubated for 72 hrs by luminometry; assay type: functional, cell-based; conditions: OVCAR-8, 72 h
Summary of the method: (§5)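 Cells seeded at 5000 per well in DMEM with 10% serum and left overnight. Compound added from DMSO dilutions (0.4% DMSO final) for 72 h. After 5 min at room temperature, ATPLite two-step lysis and substrate added, 5 min incubation, then luminescence read. Values are the mean of at least two experiments.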

[9] = test system: NCI-N87; assay: Cytotoxicity against human NCI-N87 cells assessed as inhibition of tumor growth incubated for 72 hrs by luminometry; assay type: functional, cell-based; conditions: NCI-N87, 72 h; summary of the method: as §5
[10] = Oral bioavailability in Swiss nude mouse at 10 mg/kg by LC-ESI-MS/MS method; assay type: ADME, organism-based; conditions: in vivo; summary of the method: as §2
[11] = test system: NCI-N87; assay: Antitumor activity against human NCI-N87 cells xenografted in nude mouse assessed as tumor growth inhibition at 75 mg/kg, po qd for 22 days measured twice a week; assay type: functional; conditions: NCI-N87, 528 h, read-out: TGI; summary of the method: as §4
[12] = biological target: T1, Heat shock protein HSP90; assay: Inhibition of human HSP90 in HCT116 cells assessed as induction of HSP70 incubated for 24 hrs by Western blot method; assay type: cell-based; conditions: HCT-116; summary of the method: as §3
[13] = Volume of distribution in Swiss nude mouse at 2.5 mg/kg, iv by LC-ESI-MS/MS method; assay type: ADME, organism-based; design: dose 2.5 mg/kg, route intravenous; conditions: in vivo; summary of the method: as §1
[14] = biological target: T1, Heat shock protein HSP90; assay: Inhibition of human HSP90 in NCI-N87 cells assessed induction of HSP70 incubated for 24 hrs by Western blot method; assay type: cell-based; summary of the method: as §3
[15] = biological target: T1, Heat shock protein HSP90; assay: Inhibition of human HSP90 in HCT116 cells expressing Her2 gene assessed as degradation of Her2 after 4 hrs by luciferase reporter gene assay; assay type: cell-based; conditions: hct-116
Summary of the method: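 HCT116 cells stably transfected with Her2 kinase domain (aa 641–975) fused to firefly luciferase. Seeded at 10 000 per well in DMEM with 10% serum and left overnight. Compound added from DMSO (0.4% final) for 4 h. Steady-Glo added at room temperature for 5 min, then luminescence read.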

[16] = test system: HCT-116; assay: Cytotoxicity against human HCT116 cells assessed as inhibition of tumor growth incubated for 72 hrs by luminometry; assay type: functional, cell-based; conditions: HCT-116, 72 h; summary of the method: as §5
[17] = Lipophilicity, log P of the compound; assay type: physicochemical; conditions: octanol/water
[18] = biological target: T1, Heat shock protein HSP90; assay: Inhibition of human HSP90 in DU145 cells assessed as degradation of Her2 incubated for 24 hrs by Western blot method; assay type: cell-based; summary of the method: as §3
[19] = biological target: T1, Heat shock protein HSP90; assay: Inhibition of human HSP90 using BODIPY labelled geldanamycin as substrate by fluorescence polarization assay; assay type: protein assay
[20] = test system: DU-145; assay: Cytotoxicity against human DU145 cells assessed as inhibition of tumor growth incubated for 72 hrs by luminometry; assay type: functional, cell-based; conditions: DU-145, 72 h; summary of the method: as §5
[21] = AUC in Swiss nude mouse at 10 mg/kg, po by LC-ESI-MS/MS method; assay type: ADME, organism-based; design: dose 10 mg/kg, route oral; conditions: plasma; summary of the method: as §2
[22] = test system: MV4-11; assay: Cytotoxicity against human MV4-11 cells assessed as inhibition of tumor growth incubated for 72 hrs by luminometry; assay type: functional, cell-based; conditions: MV4-11, 72 h; summary of the method: as §5
[23] = test system: Mus musculus; assay: Toxicity in nude mouse xenografted with human NCI-N87 cells assessed as effect on body weight at 50 mg/kg, po qd for 22 days measured twice a week; assay type: organism-based; design: dose 50 mg/kg, route oral; conditions: in vivo, 528 h; summary of the method: as §4
[24] = test system: NCI-N87; assay: Antitumor activity against human NCI-N87 cells xenografted in nude mouse assessed as tumor growth inhibition at 50 mg/kg, po qd for 22 days measured twice a week; assay type: functional; conditions: NCI-N87, 528 h, read-out: TGI; summary of the method: as §4
[25] = test system: NCI-H69; assay: Cytotoxicity against human NCI-H69 cells assessed as inhibition of tumor growth incubated for 72 hrs by luminometry; assay type: functional, cell-based; conditions: NCI-H69, 72 h; summary of the method: as §5
[26] = biological target: T1, Heat shock protein HSP90; assay: Inhibition of human HSP90 in HCT116 cells assessed as degradation of Her2 incubated for 24 hrs by Western blot method; assay type: cell-based; summary of the method: as §3
[27] = biological target: T1, Heat shock protein HSP90; assay: Inhibition of human HSP90 in DU145 cells assessed as degradation of Akt incubated for 24 hrs by Western blot method; assay type: cell-based; summary of the method: as §3
[28] = test system: Mus musculus; assay: Inhibition of HSP90 in human NCI-N87 cells xenografted nude mouse tumor assessed as induction of HSP70 mRNA expression at 50 to 200 mg/kg, po qd for 22 days; assay type: functional, organism-based
[29] = Cmax in Swiss nude mouse at 10 mg/kg, po by LC-ESI-MS/MS method; assay type: ADME, organism-based; design: dose 10 mg/kg, route oral; conditions: in vivo; summary of the method: as §2
[30] = test system: Mus musculus; assay: Inhibition of HSP90 in mouse liver assessed as induction of HSP70 mRNA expression at 100 mg/kg, po after 6 hrs relative to control; assay type: functional
[31] = test system: HT-29; assay: Cytotoxicity against human HT-29 cells assessed as inhibition of tumor growth incubated for 72 hrs by luminometry; assay type: functional, cell-based; conditions: HT-29, 72 h; summary of the method: as §5

For `C[C@H](O)C(=O)N1CCC(CCn2c(Sc3cc4c(cc3Br)OCO4)nc3c(N)ncnc32)CC1`, the half-life [1] was 84 min, the inhibition [2] was “Active” and the tumor regression at 200 mg/kg [3] was 48%. For the same molecule, the Tmax [4] was 15 min, the inhibition [5] was “Dose-dependent effect” and the inhibition ([6]; HCT-116) was “Dose-dependent effect”. The IC50 ([6]; hct-116) was 100 nM, the Activity [7] was “Non-toxic” and the IC50 [8] was 490 nM. For the same molecule, the IC50 [9] was 200 nM, the bioavailability [10] was 38% and the inhibition in vivo at 75 mg/kg [11] was 62%. For the same molecule, the inhibition [12] was “Dose-dependent effect”, the Vd [13] was 2.44 L/kg and the inhibition [14] was “Dose-dependent effect”. It also gave an IC50 [15] of 60 nM, an IC50 [16] of 540 nM and a logP [17] of 3.32. For the same molecule, the inhibition ([18]; DU-145) was “Dose-dependent effect”, the IC50 ([18]; du-145) was 100 nM and the IC50 [19] was 140 nM. For the same molecule, the IC50 [20] was 530 nM, the AUC [21] was 3210 ng·h/mL and the IC50 [22] was 250 nM. For the same molecule, the Activity [23] was “Non-toxic”, the inhibition in vivo at 50 mg/kg [24] was 37% and the IC50 [25] was 150 nM. The inhibition ([26]; HCT-116) was “Dose-dependent effect”, the IC50 ([26]; hct-116) was 100 nM and the inhibition ([27]; DU-145) was “Dose-dependent effect”. The IC50 ([27]; du-145) was 100 nM, the inhibition [28] was “Active” and the Cmax [29] was 2800 ng/mL. For the same molecule, the “fold change (FC)” value [30] was 53 and the IC50 [31] was 420 nM.
